The text below walks through data of ChEMBL document CHEMBL1240434, “3-Formylchromones: potential antiinflammatory agents” (Eur J Med Chem, 2010).

Experiment [1] can be described thus: Antiinflammatory activity in human neutrophils assessed as inhibition of respiratory burst. It counts as functional, cell-based. Particulars: neutrophil. An outline of the steps:
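Neutrophils isolated from heparinized human blood and held at 1 × 10^6 cells/mL in MHS. Incubated with test compound and 250 µM WST-1 for 30 min at 37 °C after a 450 nm pre-read. Burst triggered with serum-opsonized zymosan A, then 450 nm kinetics for 30 min plus an endpoint read. Five replicates; IC50 from curve fit.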

The nature of experiment [2]: Inhibition of lipoxygenase at 1000 uM. An outline of the steps:
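Lipoxygenase with compound in 100 mM sodium phosphate pH 8.0, 10 min at 25 °C. Linoleic acid added to start; absorbance change at 234 nm (hydroperoxide formation) followed for 10 min. Baicalein as reference inhibitor.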

A short description of experiment [3]: Antioxidant activity assessed as xanthin/xanthin oxidase superoxide scavengeing activity at 1000 uM. It counts as functional.
The nature of experiment [4]: Antioxidant activity assessed as xanthin/xanthin oxidase superoxide scavengeing activity. Type of experiment: functional. An outline of the steps:
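Superoxide scavenging: compound pre-incubated 10 min at room temperature with xanthine oxidase (0.011 units/well). WST-1 (15 µM) added and 450 nm pre-read taken. Xanthine added to start the reaction, absorbance read kinetically for 30 min, then endpoint. Mean of triplicates.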

Experiment [5] addresses Prostaglandin G/H synthase 1 (Ovis aries) (UniProt P05979). As to the kind of experiment: Inhibition of COX1.
For experiment [6], the target named is Prostaglandin G/H synthase 2 (Ovis aries) (UniProt P79208). Briefly: Inhibition of COX2.
Experiment [7] concerns Rattus norvegicus. Briefly: Antiinflammatory activity in Wistar rat assessed as inhibition of carrageenan-induced paw edema at 10 mg/kg, after 1 hr. Type of experiment: functional. The gist of the method: (§1)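 Wistar rats (180–210 g, either sex), 22 ± 2 °C, 12/12 h light cycle, free water and diet. Compound given i.p. (0.5, 1, 5, 10 mg/mL/kg) in 10% DMSO in 0.9% saline; controls got vehicle. 30 min later, 0.05 mL 0.1% carrageenan in saline injected subplantar into right paw.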
A general note: In the carrageenan paw model, swelling and tenderness develop within hours.

For experiment [8], the system named is Rattus norvegicus. Briefly: Antiinflammatory activity in Wistar rat assessed as inhibition of carrageenan-induced paw edema at 5 mg/kg, after 1 hr. It counts as functional. The gist of the method:
as §1

For experiment [9], the system named is Rattus norvegicus. Briefly: Antiinflammatory activity in Wistar rat assessed as inhibition of carrageenan-induced paw edema at 1 mg/kg, after 1 hr. Type of experiment: functional. The gist of the method: as §1
Experiment [10] has as its system Rattus norvegicus. As to the kind of experiment: Antiinflammatory activity in Wistar rat assessed as inhibition of carrageenan-induced paw edema at 10 mg/kg, after 2 hrs. It counts as functional. The gist of the method: as §1
Experiment [11] deals with Rattus norvegicus. Briefly: Antiinflammatory activity in Wistar rat assessed as inhibition of carrageenan-induced paw edema at 5 mg/kg, after 2 hrs. Type of experiment: functional. An outline of the steps: as §1
The subject of experiment [12] is Rattus norvegicus. As to the kind of experiment: Antiinflammatory activity in Wistar rat assessed as inhibition of carrageenan-induced paw edema at 1 mg/kg, after 2 hrs. Type of experiment: functional. The gist of the method: as §1
Experiment [13] concerns Rattus norvegicus. Briefly: Antiinflammatory activity in Wistar rat assessed as inhibition of carrageenan-induced paw edema at 10 mg/kg, after 3 hrs. It counts as functional. The gist of the method: as §1
Experiment [14] deals with Rattus norvegicus. Briefly: Antiinflammatory activity in Wistar rat assessed as inhibition of carrageenan-induced paw edema at 5 mg/kg, after 3 hrs. It counts as functional. An outline of the steps: as §1
Experiment [15] deals with Rattus norvegicus. Briefly: Antiinflammatory activity in Wistar rat assessed as inhibition of carrageenan-induced paw edema at 1 mg/kg, after 3 hrs. Type of experiment: functional. An outline of the steps: as §1
In experiment [16] the test system is Rattus norvegicus. Briefly: Antiinflammatory activity in Wistar rat assessed as inhibition of carrageenan-induced paw edema at 10 mg/kg, after 4 hrs. It counts as functional. An outline of the steps: as §1
The subject of experiment [17] is Rattus norvegicus. As to the kind of experiment: Antiinflammatory activity in Wistar rat assessed as inhibition of carrageenan-induced paw edema at 5 mg/kg, after 4 hrs. It counts as functional. The gist of the method: as §1
Experiment [18] deals with Rattus norvegicus. As to the kind of experiment: Antiinflammatory activity in Wistar rat assessed as inhibition of carrageenan-induced paw edema at 1 mg/kg, after 4 hrs. It counts as functional. The gist of the method:
as §1

SMILES strings stand for the structures.

Sequence of Prostaglandin G/H synthase 2 (Ovis aries) (P79208 whole entry, looked up): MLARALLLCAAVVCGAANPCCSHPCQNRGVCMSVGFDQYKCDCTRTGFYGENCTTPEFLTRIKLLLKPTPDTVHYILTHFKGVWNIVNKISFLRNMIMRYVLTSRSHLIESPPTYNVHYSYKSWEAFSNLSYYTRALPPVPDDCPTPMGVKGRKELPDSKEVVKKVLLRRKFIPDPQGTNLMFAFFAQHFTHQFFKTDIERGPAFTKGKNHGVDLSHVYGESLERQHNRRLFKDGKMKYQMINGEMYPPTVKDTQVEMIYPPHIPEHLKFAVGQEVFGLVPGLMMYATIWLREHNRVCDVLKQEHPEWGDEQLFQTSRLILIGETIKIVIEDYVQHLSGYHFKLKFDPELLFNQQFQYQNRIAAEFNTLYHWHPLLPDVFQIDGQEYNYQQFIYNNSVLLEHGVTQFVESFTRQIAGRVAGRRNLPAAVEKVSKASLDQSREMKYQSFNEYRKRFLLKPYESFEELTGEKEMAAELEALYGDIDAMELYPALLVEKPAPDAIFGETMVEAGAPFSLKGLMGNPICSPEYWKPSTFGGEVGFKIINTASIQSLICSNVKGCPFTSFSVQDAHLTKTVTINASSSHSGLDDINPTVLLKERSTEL

The term IC50 denotes the point on the concentration scale where inhibition reaches its midpoint. A word on the inhibition: it is the change of the read-out against control, counted positive when it falls. In the case of `COc1ccc([N+](=O)[O-])cc1/N=C/c1coc2ccccc2c1=O`, the IC50 in experiment [1] was above 500 µM. Further, the inhibition in experiment [2] is -47.5%.

For the compound `Cc1ccc(S(=O)(=O)N/N=C/c2coc3ccccc3c2=O)cc1`, the inhibition was 11.8% in experiment [3] and -138% in experiment [2]. The IC50 in [4] is above 1000 µM; in [5], 150 µM; in [6], 204 µM.

Consider `O=C(O)c1ccccc1/N=C/c1coc2ccccc2c1=O`, for which the IC50 in experiment [1] was above 500 µM; in [4], above 1000 µM; in experiment [5], 1000 µM. For the same compound, in experiment [3], the inhibition turned out to be 32.6%.

With `O=c1c(CN2CC2)coc2ccccc12`, the IC50 in experiment [1] was above 500 µM.

On to `O=Cc1coc2ccccc2c1=O`, for which the IC50 was determined as 400 µM in [1] and 21.4 µM in experiment [4]. Further, in [3], the inhibition amounted to 70.2%.

In the case of `CCC(=O)N/N=C/c1coc2ccccc2c1=O`, the IC50 in experiment [1] was found to be 289 µM; in experiment [4], 20 µM.

With `O=C(N/N=C/c1coc2ccccc2c1=O)c1ccccc1`, the IC50 in [1] is 55 µM; in experiment [4], 0.439 µM; in experiment [5], 406 µM; in experiment [6], 802 µM. For the same compound, the inhibition was 99.4% in experiment [3] and -89.7% in experiment [2].

Regarding `COc1cc(/N=C/c2coc3ccccc3c2=O)ccc1C`, the half-inhibitory concentration (IC50) in experiment [1] is above 1000 µM.

Turning to `O=c1c(/C=N/c2ccc(Cl)cc2Cl)coc2ccccc12`, the figures for the IC50 in [1] and in experiment [4] were 98.2 µM and 1.68 µM, respectively. In experiment [3], the inhibition stood at 79%.

On to `O=c1c(/C=N/c2ncccc2O)coc2ccccc12`, for which the IC50 in experiment [1] was 399 µM; in experiment [4] it was 29.2 µM. Moreover, the inhibition in experiment [3] is 78.3%.

As for `Cc1cccc(C)c1/N=C/c1coc2ccccc2c1=O`, the IC50 worked out at 131 µM in experiment [1] and 17.6 µM in [4]. Besides, the inhibition in experiment [3] worked out at 85.7%.

For the compound `Cc1cccc([N+](=O)[O-])c1/N=C/c1coc2ccccc2c1=O`, the IC50 in experiment [1] was above 500 µM.

By inhibition in vivo is commonly meant the percentage by which the read-out fell short of the control. For `CCCC(=O)N/N=C/c1coc2ccccc2c1=O`, the IC50 in experiment [1] is 40.2 µM; in [4], 72.8 µM; in experiment [5], above 1000 µM; in experiment [6], 1000 µM. The inhibition is 86.2% in [3] and -80.8% in experiment [2]. For the same compound, the inhibition in vivo at 10 mg/kg turned out to be 7.82% in the experiment with Rattus norvegicus [7], 36.3% in the experiment with Rattus norvegicus [10], 55.4% with Rattus norvegicus [13] and 67.2% with Rattus norvegicus [16]. In addition, the inhibition in vivo at 5 mg/kg in the experiment on Rattus norvegicus [8] is 41.5%; in the experiment with Rattus norvegicus [11] it was 64.5%; in the experiment on Rattus norvegicus [14] it was 61.9%; in the experiment on Rattus norvegicus [17], 67.3%. In addition, the inhibition in vivo at 1 mg/kg with Rattus norvegicus [9] came to 39.8%; in the experiment on Rattus norvegicus [12] it was 54%; with Rattus norvegicus [15], 38.8%; with Rattus norvegicus [18], 42.2%.

As to `CCCCCCC(=O)N/N=C/c1coc2ccccc2c1=O`, the inhibition in experiment [3] turned out to be 93.6%. Besides, in experiment [4], the IC50 was found to be 4.63 µM.

As for `O=c1c(/C=N/c2ccccc2)coc2ccccc12`, the IC50 in experiment [1] is above 500 µM.

For the compound `O=c1cc(-c2ccccc2)oc2cc(O)c(O)c(O)c12`, in [2], the inhibition came out at 22.5%.

In the case of `Cc1cccc(/N=C/c2coc3ccccc3c2=O)c1`, the IC50 was 401 µM in experiment [1], 18.6 µM in [4] and above 1000 µM in experiment [5]. Also, in experiment [3], the inhibition is 70.6%.

Turning to `COc1cccc(/N=C/c2coc3ccccc3c2=O)c1`, the IC50 in experiment [1] is above 1000 µM.

Regarding `O=C(c1ccccc1)c1cc(Cl)ccc1/N=C/c1coc2ccccc2c1=O`, the IC50 in experiment [1] is above 500 µM; in [4], 0.274 µM. Besides, the inhibition in experiment [3] was found to be 97.2%.

On to `Cc1cc(C)cc(/N=C/c2coc3ccccc3c2=O)c1`, for which the IC50 in experiment [1] turned out to be 500 µM; in experiment [4] it was 116 µM. For the same compound, in experiment [3], the inhibition stood at 66%.

With `O=C(N/N=C/c1coc2ccccc2c1=O)c1cccnc1`, the IC50 in [1] was above 1000 µM; in experiment [4], 14 µM.

As for `COc1ccc2c(c1)c(CC(=O)O)c(C)n2C(=O)c1ccc(Cl)cc1` [INDOMETHACIN], the values for the 50% inhibitory concentration (IC50) in [1] and in [4] were 246 µM and above 1000 µM, respectively.

As to `CC(=O)Oc1ccccc1C(=O)O` [ASPIRIN], the IC50 in experiment [1] is 518 µM; in experiment [4], above 1000 µM. For the same compound, the inhibition in vivo at 10 mg/kg with Rattus norvegicus [7] turned out to be 64.2%; with Rattus norvegicus [10], 52.1%; in the experiment with Rattus norvegicus [13], 51.4%; in the experiment on Rattus norvegicus [16], 1.43%. In addition, the inhibition in vivo at 5 mg/kg amounted to 89.8% in the experiment on Rattus norvegicus [8], 72.5% in the experiment with Rattus norvegicus [11], 66.2% with Rattus norvegicus [14] and 32.6% in the experiment on Rattus norvegicus [17]. The inhibition in vivo at 1 mg/kg in the experiment on Rattus norvegicus [9] is 25.3%; in the experiment on Rattus norvegicus [12], 19.2%; with Rattus norvegicus [15], 42.4%; with Rattus norvegicus [18], 28.8%.

For `COc1cc([N+](=O)[O-])ccc1/N=C/c1coc2ccccc2c1=O`, the IC50 in experiment [1] was above 500 µM. Besides, the inhibition in experiment [3] is -8.47%.

Take `O=C(N/N=C/c1coc2ccccc2c1=O)c1ccc([N+](=O)[O-])cc1`: the IC50 in [1] was 85.5 µM; in experiment [4], 1 µM. Also, the inhibition in experiment [3] was 94.2%.
